Results reported in ChEMBL document CHEMBL1949525, “Boranophosphate isoster controls P2Y-receptor subtype selectivity and metabolic stability of dinucleoside polyphosphate analogues” (J Med Chem, 2012).
Active and inactive are the calls of the source. No cut-off for these calls is given here.

Assays:
[1] = Selectivity ratio of EC50 for rat P2Y purinoceptor 6 receptor to EC50 for turkey P2Y purinoceptor 1 receptor
How it was run: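 1321N1 astrocytoma cells lacking endogenous P2Y receptors, stably transfected with turkey P2Y1, human P2Y2, human P2Y4 or rat P2Y6, grown in DMEM with 5% FBS, penicillin/streptomycin and 500 µg/mL G-418. Fura-2-loaded cell suspensions were exposed at 37 °C in 10 mM Hepes-buffered saline, pH 7.4, with 1 mM CaCl2 and 1 mM MgCl2. Peak [Ca2+]i rise by dual-excitation spectrofluorometry across concentrations; EC50 from curve fits; three experiments on separate days per subtype.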

[2] = target: P2Y purinoceptor 6 (Rattus norvegicus) (UniProt Q63371); assay: Agonist activity at rat P2Y purinoceptor 6 expressed in human 1321N1 cells assessed as increase in intracellular calcium concentration at 100 uM by spectrofluorimetry; format: functional, cell-based
P2Y purinoceptor 6 (Rattus norvegicus), sequence (Q63371 whole entry): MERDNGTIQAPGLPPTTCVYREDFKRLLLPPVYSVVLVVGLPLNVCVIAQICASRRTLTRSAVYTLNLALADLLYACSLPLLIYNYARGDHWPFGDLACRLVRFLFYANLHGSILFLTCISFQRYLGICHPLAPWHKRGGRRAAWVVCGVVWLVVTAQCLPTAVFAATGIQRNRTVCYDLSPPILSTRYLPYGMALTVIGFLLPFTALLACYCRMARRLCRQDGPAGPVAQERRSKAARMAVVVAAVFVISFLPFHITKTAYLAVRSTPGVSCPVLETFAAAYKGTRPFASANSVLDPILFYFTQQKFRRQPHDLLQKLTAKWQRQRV

[3] = target: P2Y purinoceptor 6 (Rattus norvegicus) (UniProt Q63371); assay: Antagonist activity at rat P2Y purinoceptor 6 expressed in human 1321N1 cells assessed as inhibition of UDP-induced increase in intracellular calcium concentration by spectrofluorimetry; format: functional, cell-based
How it was run: (§1)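 Fura-2-loaded 1321N1 transfectants (turkey P2Y1, human P2Y2/P2Y4, rat P2Y6) in Hepes-buffered saline, pH 7.4, at 37 °C. Analogues were tested against equimolar reference agonist: 2-MeS-ADP for P2Y1, UTP for P2Y2/4, UDP for P2Y6. Blockade of the [Ca2+]i rise was followed by dual-excitation spectrofluorometry.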

[4] = target: T1, P2Y purinoceptor 2 (Homo sapiens, UniProt P41231); assay: Antagonist activity at human P2Y purinoceptor 2 expressed in human 1321N1 cells assessed as inhibition of UTP-induced increase in intracellular calcium concentration by spectrofluorimetry; format: functional, cell-based; how it was run: as §1
T1 sequence (P41231 whole entry): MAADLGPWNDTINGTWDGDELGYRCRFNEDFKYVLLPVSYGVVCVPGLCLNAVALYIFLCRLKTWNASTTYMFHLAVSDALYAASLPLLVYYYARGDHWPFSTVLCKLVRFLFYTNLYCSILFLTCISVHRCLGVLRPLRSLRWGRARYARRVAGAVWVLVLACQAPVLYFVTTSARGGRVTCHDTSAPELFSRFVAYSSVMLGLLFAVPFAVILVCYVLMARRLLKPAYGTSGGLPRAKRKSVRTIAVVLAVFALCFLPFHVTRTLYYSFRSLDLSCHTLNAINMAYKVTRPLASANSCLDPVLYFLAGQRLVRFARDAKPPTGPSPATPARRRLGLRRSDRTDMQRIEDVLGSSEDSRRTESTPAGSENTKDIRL

[5] = target: P2Y purinoceptor 1 (Meleagris gallopavo) (UniProt P49652); assay: Antagonist activity at turkey P2Y purinoceptor 1 expressed in human 1321N1 cells assessed as inhibition of 2-Sme-ADP-induced increase in intracellular calcium concentration by spectrofluorimetry; format: functional, cell-based; how it was run: as §1
P2Y purinoceptor 1 (Meleagris gallopavo), sequence (P49652 whole entry): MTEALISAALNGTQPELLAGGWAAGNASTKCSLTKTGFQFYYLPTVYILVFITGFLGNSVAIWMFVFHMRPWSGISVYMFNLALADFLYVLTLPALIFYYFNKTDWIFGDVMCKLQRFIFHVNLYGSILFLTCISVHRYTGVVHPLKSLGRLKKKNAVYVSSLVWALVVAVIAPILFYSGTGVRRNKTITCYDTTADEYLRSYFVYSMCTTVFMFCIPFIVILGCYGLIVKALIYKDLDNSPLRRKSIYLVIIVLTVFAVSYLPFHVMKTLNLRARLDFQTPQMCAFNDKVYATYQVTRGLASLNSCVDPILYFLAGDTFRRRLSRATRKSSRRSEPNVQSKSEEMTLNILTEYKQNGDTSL

[6] = target: P2Y purinoceptor 4 (Homo sapiens, UniProt P51582); assay: Antagonist activity at human P2Y purinoceptor 4 expressed in human 1321N1 cells assessed as inhibition of UTP-induced increase in intracellular calcium concentration by spectrofluorimetry; format: functional, cell-based; how it was run: as §1
P2Y purinoceptor 4, sequence (P51582 whole entry): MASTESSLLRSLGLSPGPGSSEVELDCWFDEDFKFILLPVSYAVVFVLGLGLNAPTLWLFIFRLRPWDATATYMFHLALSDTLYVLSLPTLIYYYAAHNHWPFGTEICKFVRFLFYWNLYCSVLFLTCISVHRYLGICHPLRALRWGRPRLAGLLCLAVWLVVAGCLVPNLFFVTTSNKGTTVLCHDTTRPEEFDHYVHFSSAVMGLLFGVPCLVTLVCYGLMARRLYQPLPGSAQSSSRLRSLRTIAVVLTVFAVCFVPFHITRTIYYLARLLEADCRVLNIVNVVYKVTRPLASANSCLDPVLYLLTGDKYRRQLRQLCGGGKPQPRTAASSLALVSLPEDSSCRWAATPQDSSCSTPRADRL

[7] = Chemical stability of the compound at pH mimicking gastric juice acidity; format: physicochemical; settings: simulated gi fluid
[8] = Chemical stability of the compound at physiological conditions; format: physicochemical
[9] = Stability of the compound assessed as human e-NPP3-mediated compound hydrolysis by HPLC analysis; format: ADME
[10] = Stability of the compound assessed as human e-NPP1-mediated hydrolysis at pH 8.5 after 20 mins by HPLC analysis; format: ADME; settings: buffer, pH 8.5, 20 min
How it was run: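 Human NPP1 preparation preincubated 3 min at 37 °C in 1 mM CaCl2, 200 mM NaCl, 10 mM KCl, 100 mM Tris, pH 8.5. Started with 0.2 mM dinucleotide solution (added volume) and stopped after 20 min in ice-cold perchloric acid. Neutralised with KOH, then NMP formation followed by HPLC. Percent substrate hydrolysed is the mean of two experiments run in triplicate.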

[11] = target: P2Y purinoceptor 1 (Meleagris gallopavo) (UniProt P49652); assay: Agonist activity at turkey P2Y purinoceptor 1 expressed in human 1321N1 cells assessed as increase in intracellular calcium concentration at 100 uM by spectrofluorimetry; format: functional, cell-based
[12] = target: T1, P2Y purinoceptor 2; assay: Agonist activity at human P2Y purinoceptor 2 expressed in human 1321N1 cells assessed as increase in intracellular calcium concentration at 100 uM by spectrofluorimetry; format: functional, cell-based

SMILES	Ratio EC50 [1]	Activity [2]	Activity [3]	Activity [4]	Activity [5]	Activity [6]	Stability [7]	Stability [8]	Stability [9]	Stability [10]	Activity [11]	Activity [12]
BP(=O)(OP(=O)(O)OC[C@H]1O[C@@H](n2cnc3c(N)ncnc32)[C@H](O)[C@@H]1O)OP(=O)(O)OP(=O)(O)OC[C@H]1O[C@@H](n2ccc(=O)[nH]c2=O)[C@H](O)[C@@H]1O.CCCCN(CCCC)CCCC.CCCCN(CCCC)CCCC.CCCCN(CCCC)CCCC.CCCCN(CCCC)CCCC (mixture of isomers)	42											
BP(=O)(OP(=O)(O)OC[C@H]1O[C@@H](n2cnc3c(N)ncnc32)[C@H](O)[C@@H]1O)OP(=O)(O)OP(=O)(O)OC[C@H]1O[C@@H](n2cnc3c(N)ncnc32)[C@H](O)[C@@H]1O.CCCCN(CCCC)CCCC.CCCCN(CCCC)CCCC.CCCCN(CCCC)CCCC.CCCCN(CCCC)CCCC (stereo in doubt; 6A)		Active	inactive	inactive	inactive	inactive						
BP(=O)(OP(=O)(O)OC[C@H]1O[C@@H](n2cnc3c(N)ncnc32)[C@H](O)[C@@H]1O)OP(=O)(O)OC[C@H]1O[C@@H](n2cnc3c(N)ncnc32)[C@H](O)[C@@H]1O.CCCCN(CCCC)CCCC.CCCCN(CCCC)CCCC.CCCCN(CCCC)CCCC							Stable	Stable	Stable	Stable		
BP(=O)(OP(=O)(O)OC[C@H]1O[C@@H](n2cnc3c(N)ncnc32)[C@H](O)[C@@H]1O)OP(=O)(O)OP(=O)(O)OC[C@H]1O[C@@H](n2cnc3c(N)ncnc32)[C@H](O)[C@@H]1O.CCCCN(CCCC)CCCC.CCCCN(CCCC)CCCC.CCCCN(CCCC)CCCC.CCCCN(CCCC)CCCC (stereo in doubt; 6B)		Active	inactive	inactive	inactive	inactive						

Now from value to molecule:

Ratio EC50 [1]	Activity [2]	Activity [3]	Activity [4]	Activity [5]	Activity [6]	Stability [7]	Stability [8]	Stability [9]	Stability [10]	Activity [11]	Activity [12]	SMILES
		inactive	inactive	inactive	inactive					Active	Active	BP(=O)(OP(=O)(O)OC[C@H]1O[C@@H](n2ccc(=O)[nH]c2=O)[C@H](O)[C@@H]1O)OP(=O)(O)OP(=O)(O)OC[C@H]1O[C@@H](n2ccc(=O)[nH]c2=O)[C@H](O)[C@@H]1O.CCCCN(CCCC)CCCC.CCCCN(CCCC)CCCC.CCCCN(CCCC)CCCC.CCCCN(CCCC)CCCC (stereo in doubt; 7A)
		inactive	inactive	inactive	inactive						Active	BP(=O)(OC[C@H]1O[C@@H](n2ccc(=O)[nH]c2=O)[C@H](O)[C@@H]1O)OP(=O)(O)OP(=O)(O)OP(=O)(O)OC[C@H]1O[C@@H](n2ccc(=O)[nH]c2=O)[C@H](O)[C@@H]1O.CCCCN(CCCC)CCCC.CCCCN(CCCC)CCCC.CCCCN(CCCC)CCCC.CCCCN(CCCC)CCCC (stereo in doubt; 13A)
